Experiment [1] is filed under the species Mus musculus. The experiment in a line: Change in the latency time on day 1 to that of day 2. The experiment is classed as functional. The method in brief:
(§1)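 Mouse light/dark step-through test with a pitfall floor: entering the dark room drops the mouse 40 cm into 10 °C water. Latencies in s are taken at training and at retention 24 h later, capped at 120 s. Mice not entering within 60 s are excluded. Dosing is sc 20 min before training, in saline or DMSO/H2O vehicle.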

Experiment [2] is filed under the species Mus musculus. Description: Latency time on 1st day of mouse passive-avoidance test. Further: test concentration or dose not given here. In kind it is functional. The method in brief:
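Mouse light/dark step-through test with a pitfall floor: entering the dark room drops the mouse 40 cm into 10 °C water. Mice not entering within 60 s are excluded. Dosing is sc 20 min before training, in saline or DMSO/H2O vehicle.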

The species named for experiment [3] is Mus musculus. Description: Latency time on 2nd (post-treatment) day of mouse passive-avoidance test. The experiment is classed as functional. The method in brief: as §1
The test system of experiment [4] is Mus musculus. The experiment in a line: Minimal effective s.c. dose to reverse Scopolamine induced amnesia in mouse passive-avoidance test.
Experiment [5] concerns Mus musculus. Description: Minimal effective dose to reverse Scopolamine induced amnesia, when given ip in mouse passive avoidance test. The experiment is classed as functional. The gist of the method: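 Mouse passive avoidance (light/dark box) with a pitfall floor: entering the dark room drops the mouse 40 cm into 10 °C water. Test drugs were given in a 1-to-10 dilution series 20 min before training. […] Retention was tested at 24 h, with a 120 s maximum. Mice not entering within 60 s at training were excluded. The read-out is the retention minus training latency (s).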

The test system of experiment [6] is Mus musculus. Description: Minimal effective dose to reverse Scopolamine induced amnesia, when given sc in mouse passive avoidance test; Dose limited by solubility problems. In kind it is functional.

The values below come from ChEMBL document CHEMBL1133180 (2000).

On to `O=C1CC[C@@H]2CN(S(=O)(=O)c3ccc(F)cc3)CCN12`, for which the Delta latency time in the experiment filed under Mus musculus [1] was determined as 93.8 s. In addition, the Latency time was 19.7 s in the experiment listed under Mus musculus [2] and 104.4 s in the experiment filed under Mus musculus [3]. In the experiment on Mus musculus [4], this compound returned a Dose of 0.001 mg/kg.
Take `O=C1CC[C@@H]2CN(Cc3ccc(F)cc3)CCN12`: in the experiment with Mus musculus [4], the Dose is greater than 10 mg/kg.
The compound `O=C(c1ccc(F)cc1)N1CCN2C(=O)CC[C@@H]2C1` returned a Delta latency time in the experiment listed under Mus musculus [1] of 77.2 s. Besides, the results for the Latency time in the experiment filed under Mus musculus [2] and in the experiment filed under Mus musculus [3] were 11.7 s and 88.9 s, respectively. For the same compound, the Dose in the experiment on Mus musculus [4] was 10 mg/kg.
In the experiment filed under Mus musculus [1], `Cc1ccc(C(=O)N2CCN3C(=O)CC[C@@H]3C2)cc1` had a Delta latency time of 84.5 s. Besides, the Latency time was 15.6 s in the experiment filed under Mus musculus [2] and 100.1 s in the experiment listed under Mus musculus [3]. Further, the Dose in the experiment on Mus musculus [4] is 1 mg/kg.
Compound `O=C1CC[C@@H]2CN(S(=O)(=O)c3ccc([N+](=O)[O-])cc3)CCN12` showed a Delta latency time in the experiment listed under Mus musculus [1] of 75.4 s. Also, the Latency time stood at 13.8 s in the experiment filed under Mus musculus [2] and 89.2 s in the experiment listed under Mus musculus [3]. Further, in the experiment on Mus musculus [4], the Dose turned out to be 10 mg/kg.
As for `Cc1ccc(S(=O)(=O)N2CCN3C(=O)CC[C@@H]3C2)cc1`, the Delta latency time in the experiment listed under Mus musculus [1] amounted to 80.5 s. The Latency time in the experiment filed under Mus musculus [2] came out at 15.1 s; in the experiment listed under Mus musculus [3], 95.6 s. In the experiment on Mus musculus [4], this compound displayed a Dose of 1 mg/kg.
In turn, `NC(=O)CN1CCCC1=O` yielded a Delta latency time in the experiment filed under Mus musculus [1] of 91.2 s. The Latency time in the experiment filed under Mus musculus [2] is 17.6 s; in the experiment filed under Mus musculus [3], 108.8 s. The compound further gave a Dose in the experiment on Mus musculus [5] of 30 mg/kg.
In the experiment with Mus musculus [6], `COc1ccc(C(=O)N2CCN3C(=O)CC[C@@H]3C2)cc1` had a Dose greater than 1 mg/kg.
With `O=C(c1ccc(Cl)cc1)N1CCN2C(=O)CC[C@@H]2C1`, the Delta latency time in the experiment filed under Mus musculus [1] was 85.4 s. For the same compound, the Latency time was determined as 18.3 s in the experiment filed under Mus musculus [2] and 103.7 s in the experiment filed under Mus musculus [3]. Also, in the experiment with Mus musculus [4], the Dose was found to be 10 mg/kg.
The compound `O=C(c1ccc([N+](=O)[O-])cc1)N1CCN2C(=O)CC[C@@H]2C1` came in with a Delta latency time in the experiment listed under Mus musculus [1] of 78.2 s. The Latency time in the experiment filed under Mus musculus [2] is listed as 18 s; in the experiment filed under Mus musculus [3] it was 96.2 s. Besides, the Dose in the experiment on Mus musculus [4] came out at 10 mg/kg.
In the experiment with Mus musculus [6], `O=C1CC[C@@H]2CN(S(=O)(=O)c3ccc(Cl)cc3)CCN12` registered a Dose greater than 0.1 mg/kg.
On to `O=C1CC[C@@H]2CN(Cc3ccccc3)CCN12`, for which the Delta latency time in the experiment listed under Mus musculus [1] was 63.2 s. Moreover, the Latency time in the experiment filed under Mus musculus [2] is on record as 14.2 s; in the experiment filed under Mus musculus [3], 77.4 s. In the experiment on Mus musculus [4], this compound showed a Dose of 1 mg/kg.
In the case of `COc1ccc(S(=O)(=O)N2CCN3C(=O)CC[C@@H]3C2)cc1`, in the experiment filed under Mus musculus [1], the Delta latency time is 103.5 s. Also, the Latency time in the experiment listed under Mus musculus [2] is listed as 14.8 s; in the experiment filed under Mus musculus [3] it was 118.3 s. The same compound returned a Dose in the experiment on Mus musculus [4] of 0.1 mg/kg.
In turn, `O=C1CC[C@@H]2CN(S(=O)(=O)c3ccccc3)CCN12` came in with a Dose in the experiment on Mus musculus [6] greater than 10 mg/kg.
The compound `O=C(c1ccccc1)N1CCN2C(=O)CC[C@@H]2C1` came in with a Delta latency time in the experiment listed under Mus musculus [1] of 85.2 s. Further, the Latency time in the experiment filed under Mus musculus [2] is reported as 16.8 s; in the experiment listed under Mus musculus [3] it was 102 s. In the experiment with Mus musculus [4], this compound gave a Dose of 1 mg/kg.
As for `C[C@@H]1C[C@@H]2CN(C(=O)c3ccccc3)CCN2C1=O` (relative stereo), in the experiment listed under Mus musculus [1], the Delta latency time worked out at 65.8 s. The Latency time in the experiment filed under Mus musculus [2] is given as 17.7 s; in the experiment listed under Mus musculus [3] it was 83.5 s. The same compound came in with a Dose with Mus musculus [4] of 1 mg/kg.
For `C[C@H]1C[C@@H]2CN(C(=O)c3ccccc3)CCN2C1=O` (relative stereo) the same measures were 85.2 s, 14.3 s, 99.5 s and 1 mg/kg.
Turning to `C[C@H]1C[C@@H]2CN(C(=O)c3ccc(F)cc3)CCN2C1=O` (relative stereo), the Delta latency time in the experiment listed under Mus musculus [1] is listed as 85.6 s. Besides, the Latency time is 21.8 s in the experiment listed under Mus musculus [2] and 107.4 s in the experiment filed under Mus musculus [3]. The Dose in the experiment on Mus musculus [4] was 0.1 mg/kg.
In the experiment filed under Mus musculus [1], `C[C@@H]1C[C@@H]2CN(S(=O)(=O)c3ccc(F)cc3)CCN2C1=O` (relative stereo) returned a Delta latency time of 96.5 s. The Latency time in the experiment listed under Mus musculus [2] came to 21.9 s; in the experiment listed under Mus musculus [3], 118.4 s. Moreover, in the experiment with Mus musculus [4], the Dose amounted to 0.1 mg/kg.
The corresponding values for `C[C@H]1C[C@@H]2CN(S(=O)(=O)c3ccccc3)CCN2C1=O` (relative stereo) are 73 s, 18.3 s, 91.3 s and 10 mg/kg.
The corresponding values for `C[C@H]1C[C@@H]2CN(S(=O)(=O)c3ccc(F)cc3)CCN2C1=O` (relative stereo) are 78 s, 16.9 s, 94.9 s and 0.1 mg/kg.
The corresponding values for `C[C@@H]1C[C@@H]2CN(S(=O)(=O)c3ccccc3)CCN2C1=O` (relative stereo) are 78.5 s, 13.6 s, 94.8 s and 1 mg/kg.
For the compound `C[C@@H]1C[C@@H]2CN(C(=O)c3ccc(F)cc3)CCN2C1=O` (relative stereo), the Delta latency time in the experiment listed under Mus musculus [1] is on record as 80 s. Besides, the values for the Latency time in the experiment listed under Mus musculus [2] and in the experiment listed under Mus musculus [3] were 24 s and 104 s, respectively. This compound also came in with a Dose with Mus musculus [4] of 0.1 mg/kg.
Regarding `CN1[C@@H]2C[C@@H](OC(=O)[C@H](CO)c3ccccc3)C[C@H]1[C@@H]1O[C@@H]12` [SCOPOLAMINE], in the experiment listed under Mus musculus [1], the Delta latency time is 27.9 s. Besides, the Latency time in the experiment filed under Mus musculus [3] is on record as 44.5 s. In the experiment on Mus musculus [5], this compound yielded a Dose of 1.5 mg/kg.
